Experimental data pooled from the literature.
Target: Serine/threonine-protein kinase Chk1 (CHEK1, Homo sapiens, UniProt O14757)
Mode: inhibitor
Residues used in one study (O14757 1-476): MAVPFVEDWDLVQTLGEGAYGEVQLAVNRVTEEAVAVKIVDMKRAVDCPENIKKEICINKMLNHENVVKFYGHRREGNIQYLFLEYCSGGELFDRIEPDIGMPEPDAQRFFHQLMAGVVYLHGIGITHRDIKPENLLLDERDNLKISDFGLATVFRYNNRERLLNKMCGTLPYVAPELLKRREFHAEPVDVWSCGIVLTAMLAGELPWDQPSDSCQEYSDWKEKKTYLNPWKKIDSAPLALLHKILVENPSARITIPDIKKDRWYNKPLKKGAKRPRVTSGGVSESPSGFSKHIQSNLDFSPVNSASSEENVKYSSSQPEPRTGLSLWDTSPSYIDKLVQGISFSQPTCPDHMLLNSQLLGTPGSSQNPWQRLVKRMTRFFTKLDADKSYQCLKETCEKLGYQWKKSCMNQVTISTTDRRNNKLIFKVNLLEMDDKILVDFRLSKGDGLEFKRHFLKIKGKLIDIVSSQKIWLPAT

O=C(CSc1nc2nccnc2c(=O)n1CCc1ccccc1)Nc1nccs1  inhibition (enzyme activity; 10 µM): -11%
CCN1CCN(Cc2ccc(NC(=O)c3ccc(C)c(/C=C/c4cnc5[nH]ccc5c4OC)c3)cc2C(F)(F)F)CC1  inhibition (target engagement in cells, chemoproteomics; A-375; 0.5 µM): -126%
Cc1ccc(Nc2nccc(N(C)c3ccc4c(C)n(C)nc4c3)n2)cc1S(N)(=O)=O  inhibition (enzyme activity; 0.3 µM): 2%
CNCc1ccc(-c2cc(-c3nc(-c4ccc(S(=O)(=O)C(C)C)cc4)cnc3N)on2)cc1  inhibition (enzyme activity; 2 µM): 52%
CCCCNc1ncc2c(-c3ccc(F)cc3)nn(C[C@H]3CC[C@H](N)CC3)c2n1  inhibition (target engagement in cells, chemoproteomics; 20 mM): -8.8%
CCCOc1ccc(/C=C2\SC(=O)NC2=O)cc1  inhibition (enzyme activity, mobility shift; 5 µM): -20%
CN(C)C1CCN(CC#Cc2nn(C3CCCC3)c3nc(NCc4ccccc4)ncc23)C1 (stereo not drawn)  inhibition (enzyme activity, FRET; 10 µM): 15%
CCN1CCN(Cc2ccc(NC(=O)c3ccc(C)c(Oc4ccnc5[nH]ccc45)c3)cc2C(F)(F)F)CC1  inhibition (target engagement in cells, chemoproteomics; A-375; 50 nM): -156%
COc1cc2ncnc(Nc3ccc(Oc4ccccc4)c(C)c3C)c2cc1OC  inhibition (enzyme activity; 1 µM): 1%
CNC(=O)c1cc(Oc2ccc(NC(=O)Nc3ccc(Cl)c(C(F)(F)F)c3)cc2)ccn1  inhibition (enzyme activity; 0.3 µM): -5%
c1ccc(CNc2nc(N3CCOc4ccccc43)nc3c2CCCC3)cc1  inhibition (target engagement in cells, chemoproteomics; 20 mM): -3.2%
CSc1nc(C)c(-c2ccnc(Nc3ccc(N4CCOCC4)cc3)c2)[nH]1  inhibition (enzyme activity; 10 µM): 12.4%
